According to ChEMBL document CHEMBL1155099, “Natural products in parallel synthesis: triazole libraries of nonactic acid” (2008):
Calls of active or inactive are those of the source.

Tests used:
Format in all cases: functional, organism-based
Bacillus anthracis = assay: Antibacterial activity against Bacillus anthracis at 1mM by almar blue dye reduction assay
Bacillus cereus = assay: Antibacterial activity against Bacillus cereus at 1 mM by almar blue dye reduction assay
Method in brief: (§1)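 Single-point primary screen at 1 mM using Alamar Blue dye reduction as the growth read-out.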

Bacillus subtilis = assay: Antibacterial activity against Bacillus subtilis at 1 mM by almar blue dye reduction assay; method in brief: as §1
Staphylococcus aureus = assay: Antibacterial activity against Staphylococcus aureus at 1 mM by almar blue dye reduction assay; method in brief: as §1
Escherichia coli = assay: Antibacterial activity against Escherichia coli at 1 mM by almar blue dye reduction assay; method in brief: as §1
Pseudomonas aeruginosa = assay: Antibacterial activity against Pseudomonas aeruginosa at 1 mM by almar blue dye reduction assay; method in brief: as §1
Candida albicans = assay: Antifungal activity against Candida albicans at 1 mM by almar blue dye reduction assay; method in brief: as §1
Cryptococcus neoformans = assay: Antifungal activity against Cryptococcus neoformans at 1 mM by almar blue dye reduction assay; method in brief: as §1
Saccharomyces cerevisiae = assay: Antifungal activity against Saccharomyces cerevisiae at 1 mM by almar blue dye reduction assay; method in brief: as §1

Measured: Activity

C[C@H](C[C@@H]1CC[C@H]([C@@H](C)C(=O)N2CCCC2)O1)n1cc(C#CCOc2ccccc2)nn1
inactive: all assays above

CCCNC(=O)NCC#Cc1cn([C@H](C)CC2CCC([C@@H](C)C(=O)N(C)Cc3ccccc3)O2)nn1 (single isomer, unassigned)
inactive: all assays above

CCN(CC)C(=O)[C@H](C)[C@H]1CC[C@@H](C[C@@H](C)n2cc(C#CCC(C)C)nn2)O1
inactive: all assays above

C[C@H](CC1CCC([C@@H](C)C(=O)N2CCN(CC3CCCO3)CC2)O1)n1cc(C#CCCCC#N)nn1 (single isomer, unassigned)
inactive: all assays above

C[C@H](C[C@@H]1CC[C@H]([C@@H](C)C(=O)N2CCN(CC3CCCO3)CC2)O1)n1cc(C#CCN(C)CCc2ccccc2)nn1 (some centres not stated)
inactive: all assays above

CCN(CC)C(=O)[C@H](C)C1CCC(C[C@@H](C)n2cc(C#CCNC(=O)OCc3ccccc3)nn2)O1 (single isomer, unassigned)
inactive: all assays above

CCN(CC)C(=O)[C@H](C)[C@H]1CC[C@@H](C[C@@H](C)n2cc(C#CCOc3ccccc3)nn2)O1
inactive: all assays above

CCN(CC)C(=O)[C@H](C)[C@H]1CC[C@@H](C[C@@H](C)n2cc(C#Cc3ccc(-c4ccccc4)cc3)nn2)O1
inactive: all assays above

C[C@H](C[C@@H]1CC[C@H]([C@@H](C)C(=O)N(C)Cc2ccccc2)O1)n1cc(C#Cc2ccccc2)nn1
inactive: all assays above

C[C@H](C[C@@H]1CC[C@H]([C@@H](C)C(=O)N2CCCC2)O1)n1cc(C#CCOc2ccc(C(F)(F)F)cc2)nn1
inactive: all assays above

C[C@H](C[C@@H]1CC[C@H]([C@@H](C)C(=O)N2CCCC2)O1)n1cc(C#Cc2ccccn2)nn1
inactive: all assays above

CCN(CC)C(=O)[C@H](C)[C@H]1CC[C@@H](C[C@@H](C)n2cc(C#CCN(C)C)nn2)O1
inactive: all assays above

CC(C)CC#Cc1cn([C@H](C)C[C@@H]2CC[C@H]([C@@H](C)C(=O)N3CCN(CC4CCCO4)CC3)O2)nn1 (some centres not stated)
inactive: all assays above
